AP ELISA ortho: orthogonal test for alternative complement pathway inhibitors | Human serum alternative complement pathway, LPS-coated ELISA, C3 deposition; tested in compound mixtures | inhibition, % at 5 µM | actives 0.08% (n = 62,000) | AID 1235;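 active = inhibition above 30% in each of the two pooled mixtures holding the compound, so the lower value exceeds 30%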
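Assay system: human serum alternative complement pathway, C3 deposition on LPS-coated wells; Dosing: 5 µM per compound in ten-compound mixtures; Detection: Anti-C3 ELISA, OD 450 nm; Buffer or medium: Mg2+-EGTA GVB++ buffer containing human serum at 1:15 dilution; Timing: 1 h at 37 °C; Replication: two different pools per compound.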
M1 antagonist: blocks the rat M1 muscarinic receptor response to acetylcholine; P08482; CHO-M1 cells, Fluo-4 calcium, ACh EC80 antagonist mode; stronger effect = lower value; B-score at 10 µM; actives 3.4% (n = 64,000);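 active = calcium fluorescence response, raw or row-and-column corrected B-score, differing from the plate sample mean either way at a set confidence level, mostly lower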
M1 agonist: M1 muscarinic receptor agonism; CHO-M1 cells, Fluo-4 calcium fluorescence, agonist mode; stronger effect = higher value; B-score at 10 µM; actives 3% (n = 64,000); AID 626;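 active = fluorescence rise, raw or as B-score row- and column-corrected plate score, outside the 99.7% band of its plate's samples, either direction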
D1 allo mod: D1 dopamine receptor (human) allosteric modulation | P21728 | HEK293 D1, CRE-luciferase, dopamine EC30 potentiation; actives deviate in either direction | B-score at 10 µM | actives 5.9% (n = 58,000) | AID 641;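 active = luminescence count or its row- and column-corrected plate score outside the 99.7% band of the plate's sample wells, on either side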
Target sequence (P21728 whole entry, looked up): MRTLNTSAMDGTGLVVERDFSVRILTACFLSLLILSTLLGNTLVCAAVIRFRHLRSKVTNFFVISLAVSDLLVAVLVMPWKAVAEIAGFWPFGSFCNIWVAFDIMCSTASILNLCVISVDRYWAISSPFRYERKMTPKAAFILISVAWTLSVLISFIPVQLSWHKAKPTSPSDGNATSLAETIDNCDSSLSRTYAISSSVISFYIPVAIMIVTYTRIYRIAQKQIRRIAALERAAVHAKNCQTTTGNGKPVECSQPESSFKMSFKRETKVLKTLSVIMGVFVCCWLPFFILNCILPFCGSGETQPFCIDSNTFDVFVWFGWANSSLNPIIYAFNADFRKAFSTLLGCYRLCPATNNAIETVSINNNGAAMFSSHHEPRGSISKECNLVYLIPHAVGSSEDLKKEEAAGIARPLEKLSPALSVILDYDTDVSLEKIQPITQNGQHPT
mHtt clearance: mutant huntingtin protein clearance. AID 853. HeLa Exon1htt(103Q)mCFP, aggregate imaging; zero = plate's median compound well. actives 0.42% (n = 47,000). inhibition, % at 1.5 µM;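 active = inhibition of aggregate fluorescence above about 70%, also judged a hit by eye on the cell image, limit read from the data, passing the limit was not always enough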;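 also: cells exposed to compound for three days before fixation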
Numbers stand for hits; 0 = inactive; - = no result shown. The list is not random: actives were taken first. Their share in the collection is about 9%.

SMILES	AP ELISA ortho	M1 antagonist	M1 agonist	D1 allo mod	mHtt clearance
CCC(C)n1c(SC(C)C#N)nc2ccccc2c1=O (centres undefined)	0	0	0	-4.79	-
Cc1nc(NC2=NCN(CCc3ccccc3)CN2)nc2ccccc12	0	-8.96	0	-	-
CN(C)CCNC(=O)c1cc2ccccc2oc1=O	0	0	0	-	74
c1ccc2c(c1)OCC(c1nnc3sc(-c4ccc5c(c4)OCO5)nn13)O2 (centres undefined)	0	0	0	0	0
COc1ccc(OC)c(S(=O)(=O)Nc2ccc(O)c(Sc3ncn[nH]3)c2)c1	0	0	0	0	86.2
Cc1cccc(-n2ncc3c(N4CCC5(CC4)OCCO5)ncnc32)c1	0	0	0	0	-
Cc1cc(C2C(C#N)=C(N)SC(N)=C2C#N)c(C)s1	0	0	3.31	0	0
O=C1C(c2ccncc2)=C(O)c2ccccc21	0	0	0	-2.5	0
CC(C)CCn1c(NCCc2ccccc2)nc2c1c(=O)n(C)c(=O)n2C	0	0	0	0	-
CN1CCN(CCCNc2nc3ccccc3c3nc(-c4ccccc4)nn23)CC1	0	0	0	5.95	-
CC1(C)Cc2ccccc2-c2nnc(SCC(=O)Nc3ccc4c(c3)OCO4)n21	56	-	-	-	-
COC(=O)C(C(=O)NCC1CCCO1)C1CCCC1 (centres undefined)	-	-	-	-	0
O=C(CCN1CCN(CCO)CC1)Nc1ccc(OCc2ccccc2)cc1	0	0	0	0	-
CC1CCc2c(sc(NC(=O)CSc3ncnc4c3cnn4-c3ccccc3Cl)c2C#N)C1 (centres undefined)	-	-	-	-	0
Cc1ccc(-c2nnc3c4ccccc4c(C)nn23)cc1NC(=O)CN1CCOCC1	0	-	-	0	0
Cc1ccc2c(CC(=O)OC(C)C(=O)NCc3ccc4c(c3)OCO4)coc2c1 (centres undefined)	0	0	0	0	0
COc1ccc(N(C(=O)Cc2cccs2)C(C(=O)NC2CCCCC2)c2cccn2C)cc1OC (centres undefined)	-	-	-	-	94.3
COCCNc1nc(=S)[nH]c2cc(OC)c(OC)cc12	0	0	0	0	0
Cc1cc(C)cc(NC(=O)CSc2nnc(-c3ccccc3Br)o2)c1	0	0	0	0	0
COc1cccc2cc(C(=O)Nc3cccnc3N3CCOCC3)c(=O)oc12	0	0	0	0	0
CC(C)c1ccc(OCC(O)CN2CCN(c3ccccc3)CC2)cc1 (centres undefined)	0	0	0	-4.5	0
Cc1ccc(NC(=O)CSc2nnc(Cn3c(=O)sc4ccccc43)n2C)cc1Cl	0	0	0	0	-
O=C(COC(=O)c1cccs1)c1ccc2c(c1)OCCO2	0	0	0	-3	0
Cc1ccc(C(=O)C2(C)C3c4cc(Br)ccc4OC(=O)C32C(=O)c2ccco2)cc1 (centres undefined)	-	-	-	-	0
O=c1nc2n(c3c4c(sc13)CCC4)CCC2	0	0	0	0	0
SMILES	AP ELISA ortho	M1 antagonist	M1 agonist	D1 allo mod	mHtt clearance
CCOC(=O)c1cccc(Nc2nc(C)cc(C)n2)c1	0	0	0	0	0
Cc1cc(-c2ccco2)n(CC(=O)O)n1	0	0	0	-4.3	-
C=C(C)Cn1c(CCCNC(=O)CCC)nc2ccccc21	0	0	0	0	-
CC(=O)Nc1c(-c2ccccc2)nc2ncccn12	0	0	0	0	-
CCOc1ccc(-c2nnc3sc(COc4ccc(C)cc4)nn23)cc1	0	0	0	0	-
COc1ccccc1-c1nn2c(-c3ccccc3Cl)nnc2s1	0	0	-1.98	0	-
O=C(NCCOc1ccccc1)c1n[nH]c(=O)c2ccccc12	0	0	0	0	0
CS(=O)(=O)N(CC(=O)NCc1ccc2c(c1)OCO2)Cc1ccccc1	0	0	0	0	0
COc1ccc(NC(=O)NCCCN2CCN(c3cc(C)ccc3C)CC2)cc1	0	0	0	-6.12	-
Cc1cccc(-n2ncc3c(NC(C)C)ncnc32)c1	0	0	0	-3.57	-
CCOC(=O)c1cc2ccccc2n1CCN(CC)CC	-	-	-	-	0
Cn1nc(-c2ccc(Cl)cc2)c2cc(C(=O)N3CCC(N4CCCCC4)CC3)sc21	0	0	0	-	-
O=C(Nc1ccc2nsnc2c1)c1ccc2c(c1)OCO2	0	0	0	-4	0
CCc1nn(CC(=O)NCCCN(CC)Cc2ccccc2)c(=O)c2cc3sccc3n12	0	0	0	-4.6	0

High-throughput results as filed in PubChem.
